In data set [1] the test system is Mus musculus. The data set can be described thus: Antihyperalgesic activity in albino Swiss CD1 IGS mouse model of streptozocin-induced type1 diabetic neuropathic pain assessed as increase in paw withdrawal latency at 0.005 nmol, it administered on day 10 after STZ injection measured at 180 mins post dose by […]. Format: functional, organism-based. The method in brief:
(§1)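 Male CD-1 mice (30–35 g). CCI: sciatic constriction injury, tested on days 7–16 after surgery. STZ diabetes: single ip streptozocin 200 mg/kg; mice with glucose >300 mg/dL included, tested on day 10. Drug in water for injection, given it (5 µL, L5–L6 lumbar puncture) to conscious mice. von Frey (cutoff 6 g) or cold plate (2 °C, 30 s cutoff, paw lift) at 30, 90, 180 min; 6–8 mice/group.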

The test system of data set [2] is Mus musculus. The data set can be described thus: Antihyperalgesic activity in albino Swiss CD1 IGS mouse model of chronic constriction injury-induced neuropathic pain assessed as increase in paw withdrawal latency at 0.0005 nmol, it administered on day 7 to 16 after CCI surgery measured 180 mins post dose by cold plate test. Format: functional, organism-based. The method in brief: as §1

A short description of data set [3]: Passive permeability of compound at 500 uM after 4 hrs by BBB-PAMPA. Format: ADME. As to conditions: read-out: permeability. The method in brief:
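BBB-PAMPA with porcine brain polar lipids; compound at 500 µM in donor compartment in system solution containing 20% 1-propanol; 4 h at room temperature in humidified box, 25 µm unstirred water layer. Quantified by RP-HPLC, identity by MALDI-TOF; effective permeability and % transport calculated.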
For orientation: In PAMPA a lipid-coated filter parts donor from acceptor wells.

The test system of data set [4] is Mus musculus. The data set can be described thus: Antinociceptive activity in C57BL6 mouse model of acute pain assessed as increase in withdrawal latency from radiant heat source at 61 to 196 nmol/kg, po measured after 5 to 120 mins by tail flick assay relative to control. Format: functional. The method in brief:
(§2)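 Male C57BL6 mice (20–25 g); compound or saline given iv into tail vein (po also tested). Radiant heat on ventral tail, latency to withdrawal/shaking recorded at baseline and 5, 15, 30, 60, 120 min (later points also reported); normalized as %MPE; 8–10 mice per group.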
(In general: Hot-plate and tail-flick tests time the reaction to a heat stimulus.)

Data set [5] has as its system Rattus norvegicus. The data set can be described thus: Reduction in tidal volume in Sprague-Dawley rat at 6 nmol/kg, iv after 5 to 120 mins by plethysmography method. Format: organism-based. As to conditions: in vivo. The method in brief: (§3)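 Male Sprague–Dawley rats (250–350 g) with implanted catheter and intraperitoneal temperature transmitter, dosed iv at T0; 0.9% NaCl as control; N = 6/group. Whole-body barometric plethysmography, ~60 s records at −30, −15, −5, 5–120 min.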

For data set [6], the system named is Mus musculus. The data set can be described thus: Antinociceptive activity in C57BL6 mouse model of acute pain assessed as increase in withdrawal latency from radiant heat source at 31 to 61 nmol/kg, iv measured after 180 to 240 mins by tail flick assay relative to control. Format: functional. The method in brief: as §2
The test system of data set [7] is Rattus norvegicus. The data set can be described thus: Reduction in expiratory time in Sprague-Dawley rat at 6 nmol/kg, iv after 5 to 120 mins by plethysmography method. Format: organism-based. As to conditions: in vivo. The method in brief: as §3
For data set [8], the system named is Mus musculus. The data set can be described thus: Antiallodynic activity in albino Swiss CD1 IGS mouse model of chronic constriction injury-induced neuropathic pain assessed as increase in mechanical threshold for paw withdrawal at 0.0005 nmol, it administered on day 7 to 16 after CCI surgery measured 180 mins post dose by Von Frey test. Format: functional, organism-based. The method in brief:
as §1

Data set [9] relates to Rattus norvegicus. The data set can be described thus: Induction of respiratory depression in Sprague-Dawley rat at 6 nmol/kg, iv after 5 to 120 mins by plethysmography method. The class given is organism-based. The settings on record: in vivo. The method in brief: as §3
In data set [10] the test system is Mus musculus. The data set can be described thus: Antiallodynic activity in albino Swiss CD1 IGS mouse model of streptozocin-induced type1 diabetic neuropathic pain assessed as increase in mechanical threshold for paw withdrawal at 0.005 nmol, it administered on day 10 after STZ injection measured at 180 mins post dose by Von Frey test. Format: functional, organism-based. The method in brief: as §1

In data set [11] the test system is Mus musculus. The data set can be described thus: Antiallodynic activity in albino Swiss CD1 IGS mouse model of streptozocin-induced type1 diabetic neuropathic pain assessed as increase in mechanical threshold for paw withdrawal at 0.005 nmol, it administered on day 10 after STZ injection measured at 30 mins post dose by Von Frey test. The class given is functional, organism-based. The method in brief:
as §1

For data set [12], the system named is Mus musculus. The data set can be described thus: Neurotoxicity in intrathecally dosed albino Swiss CD1 IGS mouse assessed as motor impairment measured after 15 to 120 mins post dose by rotarod test. Format: toxicity, organism-based. As to conditions: in vivo, icv_or_intrathecal. The method in brief:
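Intrathecal dosing (water for injection, 5 µL) to male CD-1 mice. After three training sessions, mice placed on accelerating rod (2 to 40 rpm over 300 s cutoff); tested 15 and 120 min after injection.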
Background: In the rotarod test animals must keep their balance on a rotating rod.

SMILES strings stand for the structures. The source made the active and inactive calls. Numbered stars: 1 amine (or outer) side, 2 acyl side, 3 side chain; on linkers, the order of the positions; unused ones are H or OH. Square brackets hold non-standard residues; d marks the D form. Peptide text beside a SMILES is read from it. X1 = O=C1[C@@H](N[*:1])Cc2ccccc2CN1CCC(=O)[*:2]; Dmt = Cc1cc(O)cc(C)c1C[C@H](N)C(=O)O

Consider `CC[C@H](C)[C@H](NC(=O)[C@H](CCCNC(=N)N)NC(=O)[C@H](Cc1ccc(O)cc1)NC(=O)[C@H](Cc1ccc(O)cc1)NC(=O)[C@H](CCCNC(=N)N)NC(=O)CCN1Cc2ccccc2C[C@H](NC(=O)[C@@H](CCCNC(=N)N)NC(=O)[C@@H](N)Cc2c(C)cc(O)cc2C)C1=O)C(=O)N[C@@H](CCCCN)C(N)=O` (H-[Dmt][dR][X1]RYYRIK-NH2), for which the result in the data set with Mus musculus [1], in the data set on Mus musculus [2], in the data set on Mus musculus [8] and in the data set on Mus musculus [11] was Active. In addition, the Papp at 4 h, 500 µM in data set [3] is 0.11 ×10⁻⁶ cm/s. Further, the MPE is reported as below 5% with Mus musculus [4] and 100% with Mus musculus [6]. Moreover, the Activity entry in the data set on Rattus norvegicus [5], with Rattus norvegicus [7], in the data set on Rattus norvegicus [9] and with Mus musculus [12] was “Non-toxic” each time. For the same molecule, the result in the data set with Mus musculus [10] was inactive.

Values taken from ChEMBL document CHEMBL3808291, “Bifunctional Peptide-Based Opioid Agonist-Nociceptin Antagonist Ligands for Dual Treatment of Acute and Neuropathic Pain” (J Med Chem, 2016).
